# Experimental data collected from several papers.
# Protocols differ between the studies behind these lines.
# TYK2 JH1: Non-receptor tyrosine-protein kinase TYK2, JH1 (TYK2, Homo sapiens, UniProt P29597)
# TYK2 JH2: Non-receptor tyrosine-protein kinase TYK2, JH2 (TYK2, Homo sapiens, UniProt P29597)
# TYK2: Non-receptor tyrosine-protein kinase TYK2 (TYK2, Homo sapiens, UniProt P29597)
Compound,target,test,conditions,remaining binding [%]
O=C(NCCCN1CCOCC1)c1ccc(Nc2ncc(Cl)c(-c3ccc(Cl)s3)n2)cc1,TYK2 JH1,"binding, competition with immobilised ligand",1 µM,26
O=C(Nc1c[nH]nc1C(=O)NC1CCNCC1)c1cc(F)cc(F)c1,TYK2 JH2,"binding, competition with immobilised ligand",1 µM,100
CN1CCN(c2ccc(Nc3nccc(-c4ccccc4)n3)cc2C(F)(F)F)CC1,TYK2,binding,10 µM,0
COc1ncc2cc3ccccc3nc2c1C#N,TYK2 JH2,"cell-free assay, competition with immobilised ligand",5 µM,99
O=C(NCC1CCOCC1)c1n[nH]cc1NC(=O)c1c(F)cccc1F,TYK2 JH1,"binding, competition with immobilised ligand",1 µM,91
Nc1ncc2c(n1)-c1c([nH]c3ccc(C#CC4CC4)cc13)CCCC2,TYK2 JH2,"binding, competition with immobilised ligand",1 µM,73
CCN1CCN(Cc2ccc(C(=O)Nc3ccc(C)c(Oc4ccc5c(c4)CC(=O)N5)c3)cc2C(F)(F)F)CC1,TYK2 JH1,"binding, competition with immobilised ligand",1 µM,100
COc1cnc(Nc2cccc(S(N)(=O)=O)c2)nc1N1CCN(c2ccccc2)C(=O)C1,TYK2 JH1,"binding, competition with immobilised ligand",1 µM,39
F[C@@H]1CCN(c2nccc(-c3cnn4ncccc34)n2)C1,TYK2,binding,1 µM,100
CC(=O)c1c(NS(C)(=O)=O)c2cc(-c3ccc(Cl)cc3)c(-c3ccc(Cl)cc3Cl)nc2n(C)c1=O,TYK2 JH2,"cell-free assay, competition with immobilised ligand",1 µM,89
CN(CCCC(F)(F)F)c1nccc(-c2cnn3ncccc23)n1,TYK2 JH1,"cell-free assay, competition with immobilised ligand",1 µM,100
CCCOc1ccc([C@H]2[C@H](C(=O)O)[C@@H](c3ccc4c(c3)OCO4)CN2CC(=O)Nc2c(CC)cccc2CC)cc1,TYK2 JH2,"cell-free assay, competition with immobilised ligand",1 µM,80
C[C@@H]1CN(c2ccc3ncc(-c4ccc5[nH]nc(C6CC6)c5c4)n3n2)C[C@H](C)O1,TYK2,"binding, competition with immobilised ligand",0.5 µM,100
CN(C)c1nccc(-c2cnc3ncccn23)n1,TYK2,binding,1 µM,82
CC(C)(C)c1ccc(-c2nc(CBr)nn2-c2cccc(O)c2)cc1,TYK2,"cell-free assay, competition with immobilised ligand",10 µM,62
CN(C)c1ncc(F)c(-c2cnn3ncccc23)n1,TYK2,binding,1 µM,70
Cc1cnc(Nc2ccc(C(=O)N3CCC(N4CCCC4)CC3)cc2)nc1-c1cc2ccccc2s1,TYK2 JH2,"binding, competition with immobilised ligand",1 µM,0
CN(C)c1ncnc(-c2ccc3nc(Nc4cc(CN5CCN(C(=O)CC(F)(F)F)CC5)ccn4)[nH]c3c2)c1Cl,TYK2 JH2,"cell-free assay, competition with immobilised ligand",1 µM,77
CNC(=O)[C@@H]1CC[C@@H](n2c(-c3ccc4cnccc4c3)nc3ccc(C(=O)NCc4cccc(C(N)=O)c4)cc32)C1,TYK2 JH1,"binding, competition with immobilised ligand",1 µM,99
CCc1ccccc1C(=O)Nc1n[nH]c2c(C)c(F)c(C3C(C#N)=C(C)N(C)C(C)=C3C#N)cc12,TYK2 JH1,"cell-free assay, competition with immobilised ligand",1 µM,100
CN(C)c1nccc(-c2cnn3ncccc23)n1,TYK2 JH1,"cell-free assay, competition with immobilised ligand",1 µM,51
CC(=O)Nc1c(C(C)=O)c(=O)n(C)c2nc(-c3ccc(Cl)cc3Cl)c(-c3ccc(Cl)cc3)cc12,TYK2 JH2,"cell-free assay, competition with immobilised ligand",1 µM,100
O=C(c1ccc(Nc2ncc(Cl)c(-c3ccc(Cl)s3)n2)cc1)N1CCC(N2CCCC2)CC1,TYK2 JH1,"binding, competition with immobilised ligand",1 µM,25
COc1cnc(Nc2cccc(S(N)(=O)=O)c2)nc1N1CCN(c2ccccc2)CC1,TYK2 JH2,"binding, competition with immobilised ligand",1 µM,85
Cc1nc(C2CCN(C(=O)c3ccc(OC(F)(F)F)cc3N)CC2)c2ncc(N3CCN(C)CC3)cc2n1,TYK2 JH2,"cell-free assay, competition with immobilised ligand",1 µM,88
c1cncc(-c2cccc(Nc3nccc(NC4CCCCC4)n3)c2)c1,TYK2 JH1,"binding, competition with immobilised ligand",10 µM,0.2
N[C@@H]1CCN(c2nccc(-c3cnn4ncccc34)n2)C1,TYK2 JH1,"cell-free assay, competition with immobilised ligand",1 µM,100
O=C(c1ccc(Nc2nccc(-c3cc4ccccc4s3)n2)cc1)N1CCC(N2CCCC2)CC1,TYK2 JH2,"binding, competition with immobilised ligand",1 µM,0.1
N#Cc1ccccc1CSc1nnc2c(n1)[nH]c1ccccc12,TYK2 JH1,"binding, competition with immobilised ligand",10 µM,96
COc1ccc2cc(OCC3(C(=O)O)CN(C(=O)c4ccc(F)cc4)C3)ccc2c1,TYK2 JH2,"cell-free assay, competition with immobilised ligand",1 µM,100
O=C(c1ccc(Nc2ncc(Cl)c(-c3cc4ccccc4s3)n2)cc1)N1CCC(N2CCCC2)CC1,TYK2 JH2,"binding, competition with immobilised ligand",1 µM,0.1
COc1ccnn2ncc(-c3ccnc(N(C)C)n3)c12,TYK2 JH1,"cell-free assay, competition with immobilised ligand",1 µM,81
O=C(NCCCN1CCOCC1)c1ccc(Nc2nccc(-c3cc4ccccc4s3)n2)cc1,TYK2 JH2,"binding, competition with immobilised ligand",1 µM,0
CC(=O)N1CCC(c2ccc(C(=O)NC3=NCCN3)cc2C(F)(F)F)CC1,TYK2 JH2,"cell-free assay, competition with immobilised ligand",1 µM,100
